Measured values taken from the M2OR odorant receptor database.

What follows are compounds tested against T1, OR2M3 (Homo sapiens) (UniProt Q8NG83). Settings: stereoisomer not certain.
T1 sequence (whole entry): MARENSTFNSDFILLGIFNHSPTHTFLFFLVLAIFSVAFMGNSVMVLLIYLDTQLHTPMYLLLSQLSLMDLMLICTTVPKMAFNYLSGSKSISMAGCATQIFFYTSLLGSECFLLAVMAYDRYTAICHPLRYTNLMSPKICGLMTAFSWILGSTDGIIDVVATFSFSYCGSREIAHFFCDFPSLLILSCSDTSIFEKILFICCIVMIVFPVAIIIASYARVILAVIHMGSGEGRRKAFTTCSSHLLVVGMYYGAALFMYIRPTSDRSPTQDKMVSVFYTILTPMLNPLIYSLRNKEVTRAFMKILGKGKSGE
Summary of the method: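 Each receptor–molecule pair is labelled responsive or non-responsive (inactive) according to whether the original authors judged the measured signal statistically different from baseline. The data were taken from the main text and supplementary material of published papers and checked for typos and inconsistencies. Assay methods differed by source, with transient luciferase assays in mammalian cell lines being common.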
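Note: active if original authors judged signal statistically different from baseline.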

Compound | odorant receptor agonist call
C=C(C)c1ccc(C)cc1 | inactive
CCCCCC=CC=O | inactive
CCCCCC(C)O (stereo unspecified) | inactive
CCC(=O)C1=NCCC1 | inactive
CCc1ncc(C)nc1CC | inactive
CCOC(=O)c1ccccc1 | inactive
CCOC(=O)CCSC | inactive
CCCCC=CC=O | inactive
O=C(O)C=Cc1ccc(O)cc1 | inactive
CCCCC(=O)OCC | inactive
CCC=O | inactive
CCCC(S)CCO (stereo unspecified) | inactive
CCC(S)C(C)=O (stereo unspecified) | inactive
CCCC(O)CC(=O)OCC (stereo unspecified) | inactive
CCC(C)C(=O)OC (stereo unspecified) | inactive
CCC=CCCOC(C)=O | inactive
CCCCC(C)CCC(=O)O (stereo unspecified) | inactive
C=CC(O)CCCCC (stereo unspecified) | inactive

Compound | odorant receptor agonist call
CC(=O)c1cnccn1 | inactive
CCCCCc1ccccn1 | inactive
CCC=CCCC=CC=O | inactive
OCCc1ccccc1 | inactive
COc1cccc(OC)c1O | inactive
CC(S)C(C)CO (stereo unspecified) | active
CC(C)CO | inactive
CSSSC | inactive
COC(=O)C(C)C | inactive
CC(=O)C=CC1=C(C)CCCC1(C)C | inactive
CCC=CCCC=O | inactive
SCc1cccs1 | inactive
CCC(=O)C(C)S (stereo unspecified) | inactive
CCCCCCC=CC=O | inactive
CC(C)=CC1CC(C)CCO1 (stereo unspecified) | inactive
CC(C)CC=O | inactive
CCCCC1OC(=O)CC1C (stereo unspecified) | inactive
CCCC=CC=O | inactive
